Source: PubChem BioAssay
APJ agonist: activates the human apelin receptor APJ; 330,000 compounds, 0.11% hits; CHO-K1 APJ PathHunter beta-arrestin, luminescence; 0% DMSO wells, 100% apelin; activation, % at 20 µM;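 active = activation more than six SD over the plate average, tested at 20 µM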;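 also: 0% = DMSO alone and 100% = apelin-13 at 10 nM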
Target sequence (P35414 whole entry, looked up): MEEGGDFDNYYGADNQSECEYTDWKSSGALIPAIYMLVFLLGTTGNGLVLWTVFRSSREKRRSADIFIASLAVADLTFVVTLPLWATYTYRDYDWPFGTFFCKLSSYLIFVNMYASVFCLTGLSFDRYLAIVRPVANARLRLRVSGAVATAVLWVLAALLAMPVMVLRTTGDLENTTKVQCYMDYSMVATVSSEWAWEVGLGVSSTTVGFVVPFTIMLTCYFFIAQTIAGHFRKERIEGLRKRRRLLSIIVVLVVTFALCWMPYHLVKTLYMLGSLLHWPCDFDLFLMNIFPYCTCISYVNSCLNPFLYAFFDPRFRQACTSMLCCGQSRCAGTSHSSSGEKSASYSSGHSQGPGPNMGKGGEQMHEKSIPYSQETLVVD
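Incubation: overnight seeding, 90 min compound at 25 °C, 1 h detection; test system: PathHunter CHO-K1 APJ (AGTRL-1) beta-arrestin reporter cells; amount: 1000 cells/well; doses: one dose, 20 µM compound, 1% DMSO; measured by: beta-gal luminescence; measure: agonist-driven arrestin binding to APJ; benchmarks: negative DMSO alone, positive Apelin-13 at 10 nM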
APJ antagonist: antagonists of human APJ apelin receptor; CHO-K1 APJ beta-arrestin complementation, luminescence; inhibition, % at 20 µM; 330,000 compounds, 0.32% hits;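 active = inhibition above about 40% at 20 µM, limit read from the data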;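 also: cells challenged with 10 nM apelin-13 agonist together with compound; plate controls were apelin-13 plus DMSO wells for no effect and DMSO wells lacking apelin-13 for full effect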
CXCR6 inh: inhibitors of human CXCR6 receptor | O00574 | CHO-K1 PathHunter CXCR6 beta-arrestin, luminescence | inhibition, % at 20 µM | 360,000 compounds, 0.36% hits; in the data active = inhibition above about 34%, passing the limit was not always enough;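 also: antagonist mode with CXCL16 agonist at 10 nM final; 0% = 10 nM CXCL16 with DMSO and 100% = unstimulated wells without agonist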
EBI2 antag: blocks human EBI2 receptor beta-arrestin signaling | AID 651636 | inhibition, % at 5 µM | 360,000 compounds, 0.81% hits | EBI2 beta-arrestin recruitment, luminescence, 7a,25-OHC stimulated | P32249; in the data active = inhibition above about 38%;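 also: enzyme fragment complementation signal reports receptor beta-arrestin coupling in cells; 0% = agonist plus DMSO wells and 100% = wells without agonist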
Target sequence (P32249 whole entry, looked up, the tested form may be a part): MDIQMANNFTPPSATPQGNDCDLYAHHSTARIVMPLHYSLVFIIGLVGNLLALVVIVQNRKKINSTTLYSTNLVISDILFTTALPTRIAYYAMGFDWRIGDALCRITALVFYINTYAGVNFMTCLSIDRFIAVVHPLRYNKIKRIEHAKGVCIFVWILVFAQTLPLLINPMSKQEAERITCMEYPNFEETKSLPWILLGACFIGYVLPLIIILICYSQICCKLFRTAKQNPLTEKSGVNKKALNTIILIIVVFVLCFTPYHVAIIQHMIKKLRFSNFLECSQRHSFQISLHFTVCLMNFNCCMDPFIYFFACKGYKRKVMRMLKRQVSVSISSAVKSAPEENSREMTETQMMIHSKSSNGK
CCR6 antagonist: CCR6 (human) receptor antagonism | P51684 | CHO-K1 CCR6 PathHunter beta-arrestin, luminescence, CCL20-stimulated | inhibition, % at 20 µM | 340,000 compounds, 0.49% hits | AID 493098;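 active = compounds whose inhibition of the agonist-driven luminescence signal at 20 µM reaches about 50%, limit read from the data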;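 also: cells stimulated with CCL20 at 14 nM final; plate controls were DMSO with CCL20 for no effect and DMSO without agonist for full effect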
EBI2 conf: confirmation of human EBI2 receptor antagonists | shares compounds with EBI2 antag | EBI2 beta-arrestin luminescence, 7a,25-OHC antagonism | inhibition, % at 5 µM | 2,400 compounds, 29% hits | AID 651997;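 active = inhibition of at least 50%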
EBI2 ag: activates EBI2, counter-screen for EBI2 antagonists; shares compounds with EBI2 antag; EBI2-expressing cells, agonist mode, luminescence, 60 min; 0% vehicle, 100% 7α,25-dihydroxycholesterol control; 2,400 tested, under 10 active; AID 652000; activation, % at 5 µM;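 active = activation of at least 50%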
bGal cs: counter-screen for EBI2 antagonists: E. coli beta-galactosidase inhibition | shares compounds with EBI2 antag | purified beta-galactosidase, luminescent Galacton Star, 15 min | inhibition, % at 5 µM | 2,400 compounds, 1% hits | AID 652176;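 active = replicate-average signal at least 3 plate SD below neutral wells, shown as high inhibition, flagging enzyme-inhibiting false positives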;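 also: 0% = DMSO wells with enzyme and 100% = wells lacking enzyme; higher means stronger loss of beta-gal luminescence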
Active calls of the source: *; . = not tested or not shown. Compounds with a hit are over-represented: about 1.5% of the library has one in this group of screens.

SMILES | APJ agonist | APJ antagonist | CXCR6 inh | EBI2 antag | CCR6 antagonist | EBI2 conf | EBI2 ag | bGal cs
COC(=O)C1=C(C(=O)OC)[C@@H]2N(C)c3ccc(OC)cc3[C@@]23C[C@@H](C(=O)OC)N(S(=O)(=O)c2ccc(OC)cc2)C3=N1 | 2.0 | -3.4 | 1.7 | -1.5 | 17.3 | . | . | .
COc1cc(C(=O)ON=C2C3CC4CC(C3)CC2C4)cc(OC)c1OC | 7.6 | -44.6 | -15.6 | 4.4 | -12.2 | . | . | .
CCC(=NCCc1c(C)[nH]c2ccc(OC(F)(F)F)cc12)C1=C(O)CC(c2ccccc2)CC1=O (stereo not drawn) | -0.7 | -28.8 | 15.8 | 38.8 | 14.1 | . | . | .
O=C(Cn1ccc(C(F)(F)F)n1)N/N=C/c1ccc2c(c1)OCO2 | -0.4 | -8.9 | 0.9 | -11.9 | -21.7 | . | . | .
O=C(NNC(=O)c1cccs1)c1cccnc1 | 1.3 | 9.6 | 0.4 | -11.7 | 2.9 | . | . | .
COc1ccc(CCC(=O)N2CCN(C(=O)c3ccccc3)CC2)cc1 | 0.6 | 13.8 | 8.7 | 55.1* | -0.5 | 39.9 | 2.4 | -1.0
COc1ccc(NC(=O)COC(=O)CCc2nc3ccccc3c(=O)[nH]2)cc1Cl | -4.4 | -6.4 | -3.6 | 4.7 | 6.9 | . | . | .
O=C(O)CC1(CC(=O)Nc2ccc3c(c2)C(=O)OC3)CCCCC1 | -0.7 | -0.6 | 1.7 | 7.8 | 1.8 | . | . | .
CC(NC(=O)COC(=O)/C=C/c1ccc(Cl)cc1)c1ccccc1 (stereo not drawn) | 0.4 | -16.2 | 2.8 | 47.8* | 15.5 | 15.4 | -1.2 | -11.4
CCOc1ccc(NC(=S)N(CCc2ccncc2)C(C)C)cc1 | -2.2 | -3.9 | -0.6 | 51.6* | -4.8 | 7.5 | -1.1 | 4.4
COc1ccccc1C(CNC(=O)c1ccco1)N1CCCC1 (stereo not drawn) | -2.0 | 14.5 | 3.6 | 0.2 | 2.1 | . | . | .
COC(=O)Cc1ccc(NC(=O)c2ccc3c(c2)C(=O)N(Cc2cccnc2)C3=O)cc1 | -3.4 | -12.7 | -0.4 | 12.0 | 4.0 | . | . | .
O=C1C=C(c2cccc3c2sc2ccccc23)C[C@@H](c2ccc(Cl)cc2)C1 | -2.1 | -3.9 | 11.6 | 45.0* | 11.5 | 33.6 | 0.8 | 3.8
COc1ccc(OC)c(C2=Nn3c(nnc3-c3cccc(OC(C)C)c3)SC2)c1 | -5.7 | -8.1 | 17.7 | 46.0* | 20.4 | 35.0 | 0.8 | -1.7
COc1ccc(-n2c(SCC(=O)Nc3sc4c(c3C#N)CCCC4)nnc2-c2ccccc2OC)cc1 | -2.0 | 18.5 | 1.5 | -1.0 | 13.6 | . | . | .
O=C(CSc1nnc(COc2ccc(Cl)cc2)o1)N1CCOCC1 | -2.5 | -7.0 | -6.3 | 9.7 | -3.4 | . | . | .
CCCCOC(=O)c1ccc(NC(=O)CSC2=Nc3ccccc3C3CC=NN23)cc1 (stereo not drawn) | -1.6 | -5.3 | 12.2 | 58.5* | 15.3 | 16.5 | 0.0 | 8.7
O=C(N/C(=C\c1ccc(F)cc1)C(=O)N1CCOCC1)c1ccccc1 | -1.3 | -2.6 | 2.1 | -0.4 | 7.8 | . | . | .
COc1c(C(=O)NCCSC(C)(C)C)ccc2ccccc12 | -1.3 | -4.5 | -3.2 | -5.0 | -8.3 | . | . | .
O=C1C=C(c2ccc3ccccc3c2)C[C@@H](c2ccc(Cl)cc2)C1 | -4.9 | 2.9 | 2.7 | 74.3* | 15.7 | 69.6* | -0.8 | -4.6
CC(C)CCNC(=O)CCS(=O)(=O)c1cccc2nonc12 | 11.5 | -14.7 | 6.6 | 0.1 | 6.5 | . | . | .
O=C(O)C1CCN(c2nc(-c3ccccc3)nc3c2oc2ccccc23)CC1 | 1.8 | 10.7 | -4.8 | -5.4 | 11.0 | . | . | .
Cc1ccc(CNC(=O)/C=C/c2ccc(S(=O)(=O)NCc3ccco3)cc2)cc1 | -1.7 | 3.8 | 14.1 | 44.5* | 14.1 | 27.4 | -0.2 | -1.3
COc1ccc(-c2nnc(C3CCN(S(=O)(=O)c4ccccc4)CC3)o2)cc1 | -2.0 | 7.3 | -4.9 | 47.4* | -0.5 | 19.8 | -0.3 | -6.8
CCOC(=O)C1CCN(C(=O)COc2ccc(Cl)cc2)CC1 | 5.3 | 8.2 | 5.9 | 75.1* | 7.2 | 54.3* | -2.0 | -10.0
SMILES | APJ agonist | APJ antagonist | CXCR6 inh | EBI2 antag | CCR6 antagonist | EBI2 conf | EBI2 ag | bGal cs
COC(=O)C1CCN(C(=O)COc2ccc(Cl)cc2)CC1 | 0.5 | 7.3 | 2.5 | 61.7* | -2.7 | 57.3* | 0.6 | 9.7
FC(F)Oc1ccc(NC(=S)Nc2ccc3cn[nH]c3c2)cc1 | 0.2 | -24.2 | 2.6 | 53.2* | -2.6 | 47.4 | 0.2 | -14.4
CN1CCN(S(=O)(=O)c2ccc(N3CCN(C(=O)c4ccccc4)CC3)nc2)CC1 | 1.3 | -10.6 | -4.1 | 4.4 | 6.3 | . | . | .
O=C(COc1ccccc1F)N1CCN(S(=O)(=O)/C=C/c2ccccc2)CC1 | -2.8 | -5.4 | -13.1 | 54.5* | 3.2 | 26.6 | 1.1 | 1.6
O=C(/C=C/c1ccc(Cl)c(Cl)c1)N1CCOCC1 | 3.6 | 21.8 | -2.2 | 57.4* | 1.9 | 55.3* | -1.2 | -19.9
COc1ccc([C@H]2CC(=O)C=C(c3cccc(Br)c3)C2)cc1OC | -5.0 | 12.4 | -4.0 | 36.3 | 13.5 | . | . | .
O=C1C=C(c2ccc3[nH]ccc3c2)C[C@@H](c2ccc(Cl)cc2)C1 | -0.8 | 0.9 | 2.9 | 63.6* | 20.4 | 33.6 | 0.1 | 4.0
CCOC(=O)C1=C(C)NC(C)=C(C(=O)OCC)C1c1ccc([N+](=O)[O-])s1 | -0.9 | 6.2 | 13.2 | 15.7 | 20.1 | . | . | .
COc1ccc(/C=N/NC(=O)Nc2cccc3nsnc23)c(OC)c1 | 1.3 | -1.3 | -6.2 | 52.6* | -2.1 | 27.8 | 0.5 | 5.4
CC1CN(c2ccc([N+](=O)[O-])cc2Cl)CCN1S(C)(=O)=O (stereo not drawn) | -2.6 | -1.8 | -6.5 | -11.7 | 12.2 | . | . | .
Nc1c(Cl)cc2c(c1Br)Cc1ccccc1-2 | . | . | -6.6 | -4.1 | -0.2 | . | . | .
CCOc1ccc(NC(=S)N(CCOC)C(C)c2ccco2)cc1 (stereo not drawn) | -2.5 | 3.4 | 9.3 | 54.8* | 9.8 | 12.5 | 0.5 | 4.7
COc1ccccc1NC(=O)CSc1nnc(-c2ccco2)o1 | -1.6 | 18.2 | -5.3 | -0.9 | -0.5 | . | . | .
CC(NC(=O)COC(=O)/C=C/c1cccc(F)c1)c1ccccc1 (stereo not drawn) | -3.1 | 5.3 | -6.9 | 17.0 | 0.4 | . | . | .
Cc1sc2nc(C3CC3)nc(N3CCN(C(=O)c4ccc(Cl)cc4)CC3)c2c1C | -0.3 | 4.1 | 16.9 | 75.8* | 6.4 | 44.3 | 1.4 | 8.4
O=C(COc1ccc(Br)cc1)N1CCN(S(=O)(=O)/C=C/c2ccccc2)CC1 | -1.5 | -1.4 | -8.9 | 92.5* | 11.7 | 85.6* | 1.2 | 5.2
CCCCC(=NCCc1c(C)[nH]c2ccc(OC)cc12)C1=C(O)CC(c2ccccc2)CC1=O (stereo not drawn) | -3.8 | -18.8 | 14.2 | 51.2* | 18.6 | 1.9 | 15.4 | -11.9
